NadD inh: blocks S. aureus nicotinate mononucleotide adenylyltransferase. purified NadD enzyme, colorimetric absorbance read-out. inhibition, % at 20 µM. 360,000 tested, 0.78% active. AID 602399; in the data active = inhibition above about 26%
core dimer inh: blocks dimerization of HCV core protein. TR-FRET GST/Flag-core106 dimerization, 1536-well. inhibition, % at 5 µM. 300,000 tested, 0.33% active. AID 1899;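 active = inhibition above the mean of all tested compounds plus 3 SD, set per screening campaign, cut at about 45% in these data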
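Assay system – GST-tagged and Flag-tagged HCV core protein residues 1-106 · Quantity – core106 proteins, GST 13.5 nM and Flag 17 nM · Benchmarks – unlabelled core106 and no-GST-core106 wells · Read-out basis – percent inhibition of core106 dimerization signal · Detection – time-resolved FRET, ex 340 nm, em 617 and 671 nm · Schedule – 4 h at 22.5 °C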
ABHD5 PLIN5 PPI: ABHD5-PLIN5 protein interaction inhibition; 360,000 tested, 0.78% active; inhibition, % at 4 µM; Q00G26+Q8WTS1; Split G. princeps luciferase complementation, luminescence, 4 h;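 active = inhibition above the mean inhibition across every tested compound plus 3 SD, cut at about 22% in these data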;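 also: 0% = DMSO only wells and the 100% control is not disclosed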
Target sequence (Q00G26 whole entry, looked up): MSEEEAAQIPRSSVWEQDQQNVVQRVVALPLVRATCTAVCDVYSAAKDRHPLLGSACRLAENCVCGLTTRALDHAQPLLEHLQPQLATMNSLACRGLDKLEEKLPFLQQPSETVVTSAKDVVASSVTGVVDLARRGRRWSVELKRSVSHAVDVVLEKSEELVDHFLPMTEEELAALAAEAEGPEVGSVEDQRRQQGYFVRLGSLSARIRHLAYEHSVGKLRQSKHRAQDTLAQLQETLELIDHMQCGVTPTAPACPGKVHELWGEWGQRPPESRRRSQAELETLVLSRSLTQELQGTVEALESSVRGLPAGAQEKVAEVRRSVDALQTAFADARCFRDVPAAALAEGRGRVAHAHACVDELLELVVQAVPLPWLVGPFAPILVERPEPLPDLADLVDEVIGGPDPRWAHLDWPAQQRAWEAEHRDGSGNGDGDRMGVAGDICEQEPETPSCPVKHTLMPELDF
Target sequence (Q8WTS1 whole entry, looked up): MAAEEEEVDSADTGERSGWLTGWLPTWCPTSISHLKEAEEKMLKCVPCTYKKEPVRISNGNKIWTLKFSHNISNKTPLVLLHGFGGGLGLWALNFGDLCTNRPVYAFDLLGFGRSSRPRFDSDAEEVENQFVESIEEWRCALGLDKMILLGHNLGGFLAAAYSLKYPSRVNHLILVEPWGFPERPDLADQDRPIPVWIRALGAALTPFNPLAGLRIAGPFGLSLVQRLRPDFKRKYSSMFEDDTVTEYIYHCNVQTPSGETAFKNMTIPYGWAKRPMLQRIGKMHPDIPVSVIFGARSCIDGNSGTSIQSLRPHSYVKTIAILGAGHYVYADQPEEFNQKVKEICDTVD
rCAG RNA binder: binds r(CAG) RNA repeats; r(CAG) RNA repeat, TO-PRO-1 dye displacement fluorescence; inhibition, % at 3 µM; 370,000 tested, 1.3% active;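 active = inhibition above the plate cutoff, the mean of all test compounds on that plate plus 3 SD, cut at about 35% in these data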;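 also: 0% = DMSO alone and 100% = 100 µM mitoxantrone as full dye displacement; higher means more dye released from RNA so lower well fluorescence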
NadD inh conf: NadD (S. aureus) inhibition, single concentration confirmation; inhibition, % at 20 µM; shares compounds with NadD inh; AID 624309; 2,000 tested, 13% active; purified S. aureus NadD, colorimetric enzyme assay; in the data active = inhibition mostly above about 42%, no sharp cut-off; inactive = mostly below about 42%
rCAG binder conf: r(CAG) RNA repeat binding, confirmation. inhibition, % at 3 µM. 4,300 tested, 70% active. TO-PRO-1 dye displacement fluorescence. shares compounds with rCAG RNA binder. AID 652065;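 active = inhibition above a per-plate cutoff, the mean inhibition of sample wells plus 3 SD, cut at about 35% in these data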;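 also: loss of TO-PRO-1 fluorescence as compound displaces dye from 1x1 AA loop RNA; 0% = DMSO only wells and 100% = 100 µM mitoxantrone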
dCAG dye counter: DNA CAG dye complex inhibition counter-screen | shares compounds with rCAG RNA binder | AID 652068 | d(CAG) DNA oligo TO-PRO-1 dye displacement, fluorescence | inhibition, % at 3 µM | 4,300 tested, 94% active;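 active = inhibition above its plate's cutoff, the mean test-well inhibition plus 3 SD, cut at about 4.8% in these data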;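 also: 0% = DNA dye mix with DMSO and 100% = 100 µM mitoxantrone; hits displace the dye from DNA and so lower well fluorescence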
DNA CAG DR: DNA CAG dye complex inhibition, dose response counter-screen. 250 tested, 20% active. DNA CAG/GTC duplex TO-PRO-1 dye displacement fluorescence. shares compounds with rCAG RNA binder. IC50, µM; in the data active = IC50 below about 10 µM
Active calls of the source: *; i = inactive; . = no result given. Rows were chosen to be rich in hits. Some 2.6% of all compounds tested hit in one or more screens of this group.

SMILES	NadD inh	core dimer inh	ABHD5 PLIN5 PPI	rCAG RNA binder	NadD inh conf	rCAG binder conf	dCAG dye counter	others
CCOC(=O)c1c(-c2ccc(C)cc2)csc1NC(=O)/C(C#N)=C/c1ccc(O)c(OC)c1	59*	.	1	37*	41	74*	48*
O=C1NN(c2ccc(Cl)cc2)C(=O)/C1=C\c1ccc(-c2cccc(C(=O)O)c2)o1	10	.	-1	97*	.	66*	28*
CCn1c(SCC(=O)Nc2ccc(S(=O)(=O)Nc3cc(C)nc(C)n3)cc2)nc2sc(C)c(C)c2c1=O	.	.	.	53*	.	34	11*
COC(=O)[C@]12C[C@H](CC(=O)NCCCCc3ccccc3)C(=O)N(Cc3cccc4ccccc34)C1=C[C@H](C(C)(C)C)O[C@@H]2C	.	.	.	3	.	.	.
COc1ccc(/C=N/NC(=O)c2nn(-c3ccc(Cl)cc3)c(=O)c3c(N)scc23)cc1	55*	40	-26	42*	43	27	18*
COc1ccc(Cc2nnc(NC(=O)Nc3ccc(F)cc3)s2)cc1	6	5	-6	34	.	.	.
COC(=O)C1CN(Cc2cn(Cc3ccccc3)nn2)CCS(=O)(=O)N1Cc1ccc(F)cc1 (configuration not stated)	.	.	.	2	.	.	.
Cc1ccc2sc(NNC(=O)c3cc(=O)c4ccccc4o3)nc2c1C	64*	-19	-18	75*	70*	86*	45*
O=C(c1ccc(S(=O)(=O)Nc2ccccc2F)cc1)N1CCCC1	-3	.	8	2	.	.	.
O=C(CNS(=O)(=O)c1ccc(F)cc1)N1CCN(c2ccccn2)CC1	.	.	.	1	.	.	.
COc1ccc(-c2csc(NC(=O)c3ccccc3NS(=O)(=O)c3ccc(C)cc3)n2)cc1	42*	17	1	85*	51*	95*	82*
C[C@H](CO)N1C[C@H](C)[C@@H](CN(C)C(=O)c2cnccn2)Oc2cc(C#CCC3CCCC3)ccc2S1(=O)=O	10	.	3	4	.	.	.
Cc1ccc(C2CC(=O)N3CN(c4ccc(Br)cc4)CSC3=C2C#N)o1 (configuration not stated)	43*	48*	-5	63*	-4	49*	18*
O=C(O)CC/C(=C\c1cccc(NC(=O)c2ccccc2Cl)c1)c1nc2ccccc2s1	30*	12	5	61*	38	73*	27*	DNA CAG DR=i
COc1ccc(OC(=O)C(C)N2C(=O)c3ccccc3C2=O)cc1 (configuration not stated)	-14	-1	5	-4	.	.	.
Cc1sc(NC(=O)C2CCCCC2C(=O)O)c(C(N)=O)c1-c1ccccc1 (configuration not stated)	6	-4	-5	15	.	.	.
COc1ccccc1CNC(=O)COC(=O)c1cc(-c2ccco2)nc2ccccc12	46*	69*	5	41*	39	31	17*
O=C1/C(=C\c2ccccc2)CCC/C1=C/c1ccccc1	-9	.	5	3	.	.	.
Cc1cccc(NC(=O)CSc2cc(C)c(C#N)c3nc4ccccc4n23)c1	43*	0	-3	15	2	.	.
O=C(NNC(=O)c1cc2ccccc2cc1O)Nc1ccccc1F	-7	-11	-1	41*	.	22	7.2*
CNc1cc(C)c(C#N)c2nc3ccccc3n12	2	-9	1	2	.	.	.
Cc1ccc(CNC(=O)[C@H]2O[C@@H](n3ccc(N)nc3=O)[C@H](O)[C@@H]2O)o1	-3	.	7	2	.	.	.
O=C(O)c1ccc(/C=N/NC(=O)c2cc(-c3ccc4c5c(cccc35)CC4)n[nH]2)cc1	28*	33	6	81*	34	80*	49*
O=C(O)c1ccccc1-c1ccc(C=c2sc3nc4cc(Br)cnc4n3c2=O)o1	59*	.	-10	81*	43	72*	39*
CC1=C(C(=O)Nc2ccccc2)C(c2ccc(C)o2)n2c(s/c(=C\c3ccco3)c2=O)=N1 (configuration not stated)	34*	.	0	38*	3	12	7.1*
SMILES	NadD inh	core dimer inh	ABHD5 PLIN5 PPI	rCAG RNA binder	NadD inh conf	rCAG binder conf	dCAG dye counter	others
COc1ccc(Br)cc1C1CC(=O)N2CN(C)CSC2=C1C#N (configuration not stated)	4	-1	-4	17	.	.	.
COc1ccc(C(=O)C2(C(=O)Nc3cc(C)cc(C)c3)CC(c3ccccn3)=NO2)cc1 (configuration not stated)	.	.	.	9	.	.	.
C#CCn1c(=NC(=O)c2ccc(S(=O)(=O)N3CCCc4ccccc43)cc2)sc2cc(S(N)(=O)=O)ccc21	50*	52*	2	-14	39	.	.
CC(C)CC(C(=O)Nc1oc(-c2ccco2)c(-c2ccco2)c1C#N)N1C(=O)c2ccccc2C1=O (configuration not stated)	48*	20	5	78*	47*	74*	36*
COc1ccc(NS(=O)(=O)c2cccc(C(=O)O)c2)cc1	-2	0	5	2	.	.	.
O=c1[nH]c(=S)[nH]c2c1C(C1CCCCC1)OC(C1CCCCC1)C2 (configuration not stated)	17	.	4	7	.	.	.
COc1ccc(/C=N/S(=O)(=O)c2cccs2)cc1	4	-3	5	-2	.	.	.
CC1=C(C(=O)N2CCOCC2)CC(CC(=O)NC2CC2)C(=O)N1Cc1ccc(F)cc1 (configuration not stated)	4	.	2	1	.	.	.
CCC(C)c1ccc(C2C3=C(Nc4nc(N)[nH]c(=O)c42)c2ccccc2C3=O)cc1 (configuration not stated)	37*	11	12	43*	11	47*	29*
CC1CCN(C(=O)c2ccc(NS(=O)(=O)c3cccc4cccnc34)cc2)CC1	-1	3	8	-2	.	.	.
CCOC(=O)C1=C(C)N=c2sc(=Cc3cc(Cl)c(OCC(=O)O)c(Cl)c3)c(=O)n2C1c1cccc(OC)c1 (configuration not stated)	34*	.	5	50*	52*	85*	54*
O=C(Nc1ccc(C(=O)O)cc1)/C(=C\c1ccco1)NC(=O)c1ccccc1Cl	-2	-6	0	43*	.	6	2
COCCn1c(=NC(=O)c2cc(-c3cccs3)nc3ccccc23)sc2cc(S(N)(=O)=O)ccc21	52*	-31	19	36*	57*	39*	19*
CN(c1ccccc1)c1ccc(/C=C(/CCC(=O)O)c2nc3ccccc3s2)cc1[N+](=O)[O-]	43*	.	-2	77*	38	82*	43*
CC1=NN(c2ccc(C)c(C)c2)C(=O)C1C(c1cccc(O)c1)C1C(=O)N(c2ccc(C)c(C)c2)N=C1C (configuration not stated)	37*	15	6	70*	61*	78*	37*
Cc1cc(NC(=O)CSc2nc3ccccc3c(=O)n2Cc2ccccc2)no1	-6	7	-9	1	.	.	.
C=C1CCC[C@]2(C)C[C@H]3OC(=O)C(CN(Cc4ccc(OC)c(OC)c4)CC(C)O)[C@H]3CC12 (some centres not stated)	-3	12	11	-2	.	.	.

Compound activity from PubChem.
